Beta2AR agonist = human beta-2 adrenergic receptor agonism by FAP | Am2.2-beta2AR cells, FAP receptor internalization, flow cytometry | response, % (no concentration beside the values) | P07550 | 340,000 compounds, 0.43% hits;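 active = response above a set limit, near 3 SD of response in nonfluorescent compounds, cut at about 42% in these data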
ABHD5-PLIN5 inh = ABHD5-PLIN5 protein interaction inhibition | Q00G26+Q8WTS1 | Split G. princeps luciferase complementation, luminescence, 4 h | inhibition, % at 4 µM | 360,000 compounds, 0.78% hits | AID 602281;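 active = inhibition above the mean inhibition across every tested compound plus 3 SD, cut at about 22% in these data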;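 also: 0% = DMSO only wells and the 100% control is not disclosed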
Target sequence (Q00G26 whole entry, looked up): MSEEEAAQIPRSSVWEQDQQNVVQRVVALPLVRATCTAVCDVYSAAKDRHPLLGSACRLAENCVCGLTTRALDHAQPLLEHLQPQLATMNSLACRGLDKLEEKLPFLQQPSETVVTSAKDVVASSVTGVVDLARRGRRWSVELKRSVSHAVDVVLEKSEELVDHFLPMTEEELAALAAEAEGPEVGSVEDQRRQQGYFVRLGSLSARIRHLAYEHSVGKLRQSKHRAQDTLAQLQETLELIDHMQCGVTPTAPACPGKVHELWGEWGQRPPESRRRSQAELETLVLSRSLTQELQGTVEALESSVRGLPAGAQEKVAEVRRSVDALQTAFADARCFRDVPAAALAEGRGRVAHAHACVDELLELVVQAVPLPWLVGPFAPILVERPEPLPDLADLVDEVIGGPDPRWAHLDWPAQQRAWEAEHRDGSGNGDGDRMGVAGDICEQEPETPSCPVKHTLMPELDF
Target sequence (Q8WTS1 whole entry, looked up): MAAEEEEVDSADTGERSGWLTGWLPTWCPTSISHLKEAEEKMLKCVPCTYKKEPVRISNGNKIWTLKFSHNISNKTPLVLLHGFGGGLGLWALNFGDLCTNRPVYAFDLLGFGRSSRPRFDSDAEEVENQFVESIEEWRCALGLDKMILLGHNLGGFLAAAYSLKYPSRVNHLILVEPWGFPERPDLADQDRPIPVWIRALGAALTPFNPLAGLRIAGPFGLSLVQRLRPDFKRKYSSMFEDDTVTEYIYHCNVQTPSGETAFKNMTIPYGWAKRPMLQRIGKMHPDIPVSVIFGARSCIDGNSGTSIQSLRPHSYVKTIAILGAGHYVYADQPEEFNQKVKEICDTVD
Dynein cargo inh = dynein cargo transport inhibition | z-score, hits read low | 220,000 compounds, 0.47% hits | 3617.4 mouse cells, GR-EGFP nuclear translocation imaging; test concentration mostly 20 µM; stimulated with dexamethasone, 1 µM; active compounds read low;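 active = plate z-score of nuclear minus cytoplasmic receptor signal below a set negative limit, without overly bright fluorescence or cell loss, cut at about -3.5 in these data, passing the limit was not always enough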;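 also: z-score of nuclear minus cytoplasmic ring GR-EGFP intensity difference per well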
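Buffer or medium: tet-free medium with charcoal-stripped serum / Also added: dexamethasone agonist, 1.0 µM final, for 30 min / Timing: induction 48 h, compound 1 h, agonist 30 min / Measured by: high-content fluorescence imaging after fixation / Read-out: nuclear-to-cytoplasmic GR-EGFP distribution per well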
NOD2 RIPK2 PPI = blocks binding of human NOD2 to RIPK2 | O43353 | CHO BLA complementation NOD2-RIPK2, CCF4 ratio | inhibition, % at 4.98 µM | 360,000 compounds, 0.38% hits | AID 624267; in the data active = inhibition above about 21%;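 also: 0% = vehicle only and 100% = reference blocker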
TLR9-MyD88 inh = inhibitors of human TLR9-MyD88 binding; inhibition, % at 4.98 µM; 340,000 compounds, 0.21% hits; CHO BLA complementation TLR9-MyD88, CCF4 FRET ratio; Q9NR96+Q99836;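 active = inhibition above the mean over all tested compounds plus 3 SD, cut at about 21% in these data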;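 also: 0% = DMSO only wells and 100% = clavulanate BLA inhibitor control wells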
TLR4 MyD88 comp = blocks binding of human TLR4 to MyD88 | O00206+Q99836 | inhibition, % at 8.4 µM | AID 861 | HeLa CL3-4 TLR4/MyD88 BLA complementation, FRET ratio | 200,000 compounds, 0.18% hits; in the data active = inhibition above about 25%;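 also: 0% = vehicle and 100% = reference inhibitor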
ABHD5-PLIN5 conf = confirmation of human ABHD5-PLIN5 interaction inhibitors; AID 651612; shares compounds with ABHD5-PLIN5 inh; 2,200 compounds, 67% hits; biochemical ABHD5-PLIN5 interaction, luminescence; inhibition, % at 4 µM; in the data active = inhibition above about 23%;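 also: 0% = DMSO vehicle wells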
HNF4 counter = active in HNF4 split-luciferase counter-screen for ABHD5-PLIN5 inhibitors; HNF4 dimerization, luminescence, biochemical; inhibition, % at 4 µM; 2,200 compounds, 77% hits; shares compounds with ABHD5-PLIN5 inh;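 active = mean inhibition across replicate wells exceeding the computed hit threshold, cut at about 13% in these data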;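 also: light from luciferase halves that rejoin when HNF4 fusion proteins dimerize; 0% = DMSO only wells and the 100% control is not given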
An asterisk follows results filed as active; · = no result given. Hits are enriched below; roughly 1.6% of the tested compounds scored in any of these assays.

SMILES	Beta2AR agonist	ABHD5-PLIN5 inh	Dynein cargo inh	NOD2 RIPK2 PPI	TLR9-MyD88 inh	TLR4 MyD88 comp	ABHD5-PLIN5 conf	HNF4 counter
CCCNC(=O)C1(C)CCCN(Cc2ccc3ccccc3c2)C1 (configuration not stated)	·	3.8	·	-9.1	·	·	·	·
CCN(c1ccccc1)S(=O)(=O)c1cc(C(=O)NCc2ccco2)ccc1C	13.0	26.9*	·	5.2	-2.4	·	12.5	13.6*
Cc1nn(CCc2nc(-c3ccco3)cs2)c2[nH]c(=O)cc(C(F)(F)F)c12	-9.1	41.4*	-0.356	-5.9	4.4	12.6	21.3	16.3*
N#Cc1ccc(C(C(=O)NC2CCCCC2)n2c(=O)c(-c3ccco3)nc3ccccc32)cc1 (configuration not stated)	·	82.3*	·	-1.1	·	·	84.0*	31.6*
O=C(NNc1c2ccccc2nc2ccccc12)c1ccccc1O	53.0*	25.8*	-0.546	1.0	-3.3	-7.3	25.3*	18.4*
Cc1cccc(/C=C(\c2nc3ccccc3[nH]2)S(=O)(=O)c2ccccc2)c1	25.4	42.5*	-3.02	-0.7	5.4	-7.5	84.5*	67.5*
FC(F)(F)c1ccccc1-n1c(-c2ccco2)n[nH]c1=S	7.8	-6.2	·	-2.6	0.0	·	·	·
Cc1cc(-c2nn(-c3ccccc3F)cc2CN2CCN(c3ccncc3)CC2)c(C)s1	20.3	28.2*	-0.0563	11.7	14.2	4.0	6.6	-2.9
CN1C(=O)CSC1=Nc1ccc(Br)cc1	-4.0	-3.8	·	0.8	3.7	·	·	·
Cc1nn(C)cc1C(=O)Nc1cc(Oc2ccc(Cl)cc2)cc([N+](=O)[O-])c1	-12.0	-4.7	0.229	-8.6	5.0	5.7	·	·
COc1ccc(OC)c(C(c2c(O)nc(SC)[nH]c2=O)c2c(O)nc(SC)[nH]c2=O)c1	3.4	26.0*	·	-1.9	-0.4	·	51.5*	48.6*
CNC(=S)N(C)/N=C1/C(=O)N(Cc2c(Cl)cccc2Cl)c2ccccc21	28.7	26.7*	·	11.4	13.7	·	-3.8	15.9*
Cc1ccc(SC(CC(=O)c2ccc(F)cc2)C(=O)O)cc1 (configuration not stated)	-12.0	84.4*	·	4.0	1.5	·	24.3*	70.3*
COc1ccc(/C=C/C(=O)c2ccc(C(=O)/C=C/c3ccc(OC)c(OC)c3)cc2)cc1OC	25.7	55.1*	·	-0.7	3.0	·	98.0*	90.8*
COc1ccc(-c2cc(=O)n(CCC#N)[nH]2)cc1	3.0	25.6*	0.0605	-13.3	-10.4	6.0	-11.2	-14.5
CC(C)(C)n1nnnc1CN(Cc1ccco1)Cc1cc2cc3c(cc2[nH]c1=O)OCO3	-2.7	42.4*	-0.364	16.9	-2.4	4.7	23.9*	33.8*
Cc1ccc(S(=O)(=O)/N=C2\C=C(Nc3cccc(C(=O)O)c3)C(=O)c3ccccc32)cc1	31.5	8.4	·	-2.3	-5.5	·	·	·
COCCNC(=O)/C(C#N)=C/c1ccc(O)cc1	9.1	-5.7	0.676	-3.6	0.7	·	·	·
COc1ccc(C(=O)/C=C/c2cn(CC(O)CN3CCOCC3)c3ccccc23)cc1 (configuration not stated)	10.4	17.2	0.669	18.6	10.5	-0.2	·	·
Cc1ccc(NC(=O)CN2C(=O)N/C(=C/c3ccc(C)o3)C2=O)cc1	2.7	42.0*	-1.02	-2.9	6.8	-9.6	45.6*	87.7*
CC(NC(=O)CN(c1cccc(C(F)(F)F)c1)S(C)(=O)=O)c1ccccc1 (configuration not stated)	4.2	-9.6	·	-0.3	2.2	·	·	·
N#C/C(=C\c1c(F)cccc1Cl)C(=O)NC1CC1	12.6	23.3*	·	-6.4	-5.3	·	30.4*	21.3*
CC(C)Cc1ccc(CN2CCCC(NC(=O)CCN3CCCCC3=O)C2)cc1 (configuration not stated)	-7.5	-8.1	·	-5.4	-10.4	·	·	·
COc1cc(OC)cc(-c2c(C#Cc3ccsc3)c3cc(-c4ccc5c(c4)OCO5)ccc3n2C)c1	-2.5	97.8*	·	10.2	-2.1	·	5.7	1.2
COc1ccc(C(=O)Nc2ccc(C)cc2C(=O)c2ccccc2)cc1	-19.2	-7.6	0.226	0.8	-3.7	-1.8	·	·
SMILES	Beta2AR agonist	ABHD5-PLIN5 inh	Dynein cargo inh	NOD2 RIPK2 PPI	TLR9-MyD88 inh	TLR4 MyD88 comp	ABHD5-PLIN5 conf	HNF4 counter
CCOC(=O)/C(=C/c1ccc(OC(F)F)cc1)C1=Nn2c(nnc2-c2ccc(Cl)cc2)SC1	26.5	41.9*	·	-4.4	-1.1	·	101.0*	91.0*
O=C(CC(Nc1cccc(Cl)c1Cl)C(=O)O)c1ccccc1 (configuration not stated)	-1.4	85.5*	-1.39	-3.3	-4.6	-1.6	14.7	73.1*
N#Cc1cccc(NC(=O)CSc2ccccc2)c1	6.7	3.6	-0.233	-10.6	4.3	-18.3	·	·
CCOc1ccc(CCN2C(=S)N([C@@H](Cc3ccc(O)cc3)CN3CCC[C@@H]3CN3C(=S)NC[C@@H]3Cc3ccc(O)cc3)C[C@@H]2Cc2ccc(O)cc2)cc1	·	16.6	·	-7.4	·	·	·	·
CCCCC(=O)N/N=C/c1ccc(-c2ccc([N+](=O)[O-])cc2)o1	8.2	2.3	-0.787	8.8	16.7	19.8	·	·
O=C(Nc1nnc([C@H]2C[C@H](O)[C@@H](CO)O2)s1)c1cccc(Oc2ccccc2)c1	·	12.6	·	-22.3	·	·	·	·
CCCc1nc2sc3ccccc3c(=O)c2c(=O)n1Cc1ccco1	25.7	27.5*	1.11	2.0	1.4	4.6	52.2*	73.7*
OCCCc1nc2n(n1)C(c1cccs1)C=C(c1ccccc1)N2 (configuration not stated)	·	·	1.23	·	·	24.4	·	·
Cc1nc(NC(=O)/C=C/c2ccccc2)n[nH]1	13.9	24.6*	-1.1	4.8	1.5	-16.9	42.1*	37.9*
CCNC(=O)C1(C)CCCN(C(=O)c2oc3ccccc3c2C)C1 (configuration not stated)	·	7.0	·	8.7	·	·	·	·
O=C1CC(c2ccccc2)CC(=O)C1CS(=O)(=O)c1ccccc1 (configuration not stated)	-5.5	34.0*	-0.203	-7.2	-0.2	-10.5	48.5*	104.7*
CCn1c(COc2ccc(Cl)cc2)nnc1SCc1nc2ccccc2[nH]1	-2.9	6.4	-0.196	-3.9	-7.9	-9.0	·	·
CN(C)CCOc1ccccc1Cc1ccccc1	-1.3	34.6*	0.399	-1.2	-2.3	·	73.4*	25.0*
Cc1cccnc1C(c1ccc(F)cc1)N(C)C(=O)C1CCN(CCOc2ccc(Cl)cc2Cl)CC1 (configuration not stated)	·	-0.3	·	-5.4	·	·	·	·
